Measurements pooled from the literature.
Oprd1: Delta-type opioid receptor (Oprd1, Mus musculus, UniProt P32300)
lecA: PA-I galactophilic lectin (lecA, Pseudomonas aeruginosa, UniProt Q05097)
CHRM2: Muscarinic acetylcholine receptor M2 (CHRM2, Homo sapiens, UniProt P08172)

SMILES | target | assay | setting | endpoint | value
Cc1cc(O)cc(C)c1C[C@H](N)C(=O)N[C@H](C)C(=O)N[C@@H](Cc1ccccc1)C(=O)N[C@@H](CCCN)C(N)=O | Oprd1 | ligand displacement, radioligand | cell membranes | Ki | 0.06 µM
CC(C)C[C@H](NC(=O)CNC(=O)[C@H](C)NC(=O)c1ccc(S[C@@H]2O[C@H](CO)[C@H](O)[C@H](O)[C@H]2O)cc1)C(=O)N[C@@H](C)C(=O)N1CCN(c2cc3c(cc2F)c(=O)c(C(=O)O)cn3C2CC2)CC1 | lecA | ligand displacement, FP |  | Ki | 12.9 µM
Cc1nccc2c1[nH]c1ccccc12 | Amine oxidase [flavin-containing] A (Maoa, Rattus norvegicus, UniProt P21396) | enzyme activity, inhibitor |  | Ki | 0.75 µM
COc1cc(C(=O)N2CC[C@@H](O)[C@@H](N)C2)cc2nc(-c3cc4ccccc4n3CC3CC3)n(C)c12 | CHRM2 | calcium signal, agonist |  | EC50 | > 15.8 µM
CC(C)C[C@H](NC(=O)[C@H](Cc1ccccc1)NC(=O)[C@H](Cc1ccc(O)cc1)NC(=O)CNC(=O)[C@H](CCCCN)NC(=O)[C@H](CO)NC(=O)[C@H](CCC(N)=O)NC(=O)CNC(=O)[C@@H](NC(=O)[C@H](CO)NC(=O)[C@@H]1CCCN1C(=O)[C@H](CO)NC(=O)[C@H](CCC(N)=O)NC(=O)[C@H](Cc1ccc(O)cc1)NC(=O)[C@H](CCC(=O)O)NC(=O)[C@H](C)NC(=O)[C@H](CCCCN)NC(=O)[C@@H](N)Cc1ccccc1)C(C)C)C(=O)N[C@@H](Cc1ccccc1)C(=O)N[C@@H](CCCNC(=N)N)C(=O)N1CCC[C@H]1C(=O)N[C@@H](CCCNC(=N)N)C(=O)N[C@@H](CC(N)=O)C(N)=O | Neuromedin-U receptor 1 (Mus musculus, UniProt O55040) | inositol phosphate, agonist |  | EC50 | 0.000166 µM
CC[C@H](C)[C@H](NC(=O)[C@H](Cc1ccccc1)NC(=O)[C@H](CC(=O)O)NC(=O)[C@H](CCCNC(=N)N)NC(=O)[C@@H](NC(=O)[C@H](C)NC(=O)[C@H](CC(C)C)NC(=O)[C@H](CC(N)=O)NC(=O)[C@H](CC(=O)O)NC(=O)[C@H](CC(C)C)NC(=O)[C@@H](NC(=O)[C@@H](NC(=O)[C@H](CO)NC(=O)[C@H](CCSC)NC(=O)[C@H](CCC(=O)O)NC(=O)[C@H](CC(=O)O)NC(=O)[C@H](CO)NC(=O)[C@H](Cc1ccccc1)NC(=O)[C@H](CO)NC(=O)CNC(=O)[C@H](CC(=O)O)NC(=O)[C@H](C)NC(=O)[C@@H](N)Cc1c[nH]cn1)[C@@H](C)O)[C@@H](C)CC)[C@@H](C)O)C(=O)N[C@@H](CC(N)=O)C(=O)N[C@@H](Cc1c[nH]c2ccccc12)C(=O)N[C@@H](CC(C)C)C(=O)N[C@H](C(=O)N[C@@H](CCC(N)=O)C(=O)N[C@H](C(=O)N[C@@H](CCCCN)C(=O)N[C@H](C(=O)N[C@H](C(=O)N[C@@H](CC(=O)O)C(=O)O)[C@@H](C)O)[C@@H](C)CC)[C@@H](C)O)[C@@H](C)CC | Gastric inhibitory polypeptide receptor (Mus musculus, UniProt Q0P543) | reporter gene, agonist, luciferase |  | EC50 | > 1 µM
N[C@H](CO)Cc1ccccc1 | Phenylalanine-4-hydroxylase (Pah, Rattus norvegicus, UniProt P04176) | binding, fluorescence | pH 7.5 | Kd | 10600 µM
CC(C)[C@@H](Nc1nc(Cl)nc2c1ncn2[C@H]1[C@H](O)[C@H](O)[C@]2(CN)C[C@H]12)C1CC1 | CHRM2 | ligand displacement, radioligand |  | Ki | > 6.6 µM
CC(C)[C@H](NC(=O)[C@H](CCCCN)NC(=O)[C@@H](NC(=O)[C@@H]1CCCN1C(=O)[C@H](CCCNC(=N)N)NC(=O)CNC(=O)[C@@H](NC(=O)[C@@H](NC(=O)CNC(=O)[C@H](CO)NC(=O)CNC(=O)CCCC[C@@H]1SC[C@@H]2NC(=O)N[C@@H]21)[C@@H](C)O)[C@@H](C)O)[C@@H](C)O)C(=O)N[C@@H](Cc1ccccc1)C(=O)N[C@H](C(=O)N1CCC[C@H]1C(=O)N1CCC[C@H]1C(=O)N[C@@H](Cc1ccccc1)C(=O)N[C@@H](CCCCN)C(=O)N[C@H](C(=O)N[C@@H](CCCCN)C(=O)N[C@@H](CO)C(=O)N[C@@H](Cc1c[nH]cn1)C(=O)N[C@@H](Cc1ccccc1)C(=O)N[C@@H](Cc1c[nH]cn1)C(N)=O)[C@@H](C)O)C(C)C | DMC1 (Homo sapiens, UniProt Q14565) | binding, BLI |  | Kd | 0.0013 µM
CC(C)C[C@H](NC(=O)CNC(=O)[C@H](C)NC(=O)c1ccc(S[C@@H]2O[C@H](CO)[C@H](O)[C@H](O)[C@H]2O)cc1)C(=O)N[C@@H](C)C(=O)NC[C@@H]1CCN(c2cc3c(cc2F)c(=O)c(C(=O)O)cn3C2CC2)C1 | lecA | ligand displacement, FP |  | Ki | 11.2 µM
CC(=O)NC[C@H](NC(=O)[C@H](CCCNC(=N)N)NC(=O)[C@H](CCCNC(=N)N)NC(=O)[C@H](CC(C)C)NC(=O)[C@H](Cc1ccccc1)NC(=O)CNC(=O)CNC(=O)[C@H](Cc1ccc(O)cc1)NCc1ccccc1)C(=O)N[C@@H](CCCNC(=N)N)C(=O)N1CCC[C@H]1C(=O)N[C@@H](CCCCN)C(N)=O | Oprd1 | ligand displacement, radioligand | cell membranes | Ki | 2.29 µM
